Reference: article PMC4945769 (British Journal of Pharmacology, 2016)
pIC50: −log10 of the molar value.

Columns and labels:
PK studies in the rat = type: in vivo; details: Sprague Dawley, plasma, intravenous, 1 mg·kg^−1
Procedure, shortened: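 Male Sprague Dawley rats were given test compound at 1 mg·kg−1 IV or 3 mg·kg−1 orally; dose was set by syringe weight difference. Serial tail-vein blood was taken from 2 to 1440 min and centrifuged at 4°C. Plasma was stored at −20°C and then quantified by LC–MS/MS against calibration curves in control rat plasma. Parameters were derived by non-compartmental analysis.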

[1] = Plasma protein binding by equilibrium dialysis, human plasma; type: in vitro ADME; details: 10 μM, 18 h at 37°C, mean, n of at least 3
Procedure, shortened: (§1)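 Test compound at 10 μM final was added to plasma and dialysed against buffer across a 5 kD membrane in a rotating unit for 18 h at 37°C. Buffer and plasma-side aliquots were quenched in methanol and measured by LC–MS/MS. Free fraction is the mean of at least three studies.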

[2] = Plasma protein binding by equilibrium dialysis, rat plasma; type: in vitro ADME; details: 10 μM, 18 h at 37°C, mean, n of at least 3
Procedure, shortened: as §1

[3] = Prediction of human PK for AZ2; details: predicted
NSP activity = assay: Pharmacokinetic/pharmacodynamic modelling of NSP activity in rat; type: in vivo
Procedure, shortened: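 Rat NSP activity time courses were fitted with an indirect response model: production rate kin scaled by uninhibited DPP1 fraction 1 − C/(IC50 + C), loss rate kout, baseline taken as 100%. IC50 was the in vitro cell potency corrected for plasma protein binding. Exposure was simulated with a one-compartment PK model. kout was fitted to blood data from the onset study and bone marrow data from the recovery study.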

neutrophil elastase (NE) = assay: Onset studies: NE activity in rat blood and bone marrow lysates; type: in vivo; details: onset 1 (14 day study), bone marrow
Procedure, shortened: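 Rats were dosed orally twice daily with test compound, 3.6 mg·kg−1 and then 10.7 mg·kg−1 8 h later, against citrate buffer pH 3.0 vehicle. Onset 1 ran 5, 8, 10, 12 or 14 days. Femurs were taken under isoflurane 2 h after the last dose. Marrow leukocytes were lysed on ice at 10^8 cells mL−1. Lysates received Methoxysuccinyl-Ala-Ala-Pro-Val-AMC and were read by fluorescence (ex 350–380, em 450–460 nm) for up to 60 min. Initial rate came from the linear range.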

proteinase 3 (PR3) = assay: Onset studies: PR3 activity in rat blood and bone marrow lysates; type: in vivo; details: onset 1 (14 day study), bone marrow
Procedure, shortened: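 Male Sprague Dawley rats received test compound orally twice daily, 3.6 and 10.7 mg·kg−1 8 h apart, for up to 14 days. Vehicle was citrate buffer pH 3.0. Blood and femoral marrow lysates (10^8 cells mL−1, Triton X-100) were incubated 15 min, then given the 5-FAM/QXL520 quenched peptide substrate. Fluorescence (ex 320–490, em 405–520 nm) was followed up to 60 min. Initial rate came from the linear portion.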

cathepsin G (CatG) = assay: Onset studies: CatG activity in rat blood and bone marrow lysates; type: in vivo; details: two onset studies, small assay window
Procedure, shortened: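 Male Sprague Dawley rats (200–400 g) were dosed orally twice daily, 3.6 mg·kg−1 in the morning and 10.7 mg·kg−1 8 h later, for 5–14 days (onset 1) or 1–8 days (onset 2). Vehicle was 0.1 M citrate buffer, pH 3.0. Blood and femoral marrow cells were lysed at 10^8 cells mL−1 in Triton X-100 buffer. Lysates were incubated 15 min, then given N-succinyl-Ala-Ala-Pro-Phe-pNA and read by absorbance at 405 nm for 90–120 min. Initial rate was taken from the linear range.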

DPP1 = DPP1 (Homo sapiens, UniProt P53634); assay: DPP1 activity cell assay; type: cell-based; details: read-out: DPP1 IC50, corrected for PPB; in vitro potency corrected for rat PPB

SMILES | clearance (PK studies in the rat) | PPB (%free) [1] | PPB (%free) [2] | CL [3] | maximum reduction in protease activity in bone marrow (NSP activity; recovery study) | days of treatment to reach maximum reduction in NE activity (neutrophil elastase (NE)) | days of treatment to reach maximum reduction in PR3 activity (proteinase 3 (PR3)) | effect on CatG activity (cathepsin G (CatG)) | pIC50 (DPP1) | maximum reduction in protease activity in blood (NSP activity; onset studies)
N#Cc1ccc(-c2ccc(C[C@@H](C#N)NC(=O)C3(N)CCOCC3)cc2)cc1 [AZ2, (S)‐4‐amino‐N‐(1‐cyano‐2‐(4′‐cyanobiphenyl‐4‐yl)ethyl)tetrahydro‐2H‐pyran‐4‐carboxamide] | 1.67 mL/min | 9.1 %free | 11 %free | 3.4 L/h | 90% |  |  |  |  | 
N#Cc1ccc(-c2ccc(C[C@@H](C#N)NC(=O)[C@@H]3CCCCN3)cc2)cc1 [AZ1, (S)‐N‐((S)‐1‐cyano‐2‐(4′‐cyanobiphenyl‐4‐yl)ethyl)piperidine‐2‐carboxamide] | 6.67 mL/min |  | 4.1 %free |  |  | 8 days | 8 days | lack of effect | 6.85 | about 75%
